Source: ChEMBL document CHEMBL1275408, “A chemical genomic screen in Saccharomyces cerevisiae reveals a role for diphthamidation of translation elongation factor 2 in inhibition of protein synthesis by sordarin” (2008)
The source made the active and inactive calls.

How the values were obtained:
Saccharomyces cerevisiae [1] = experiment: Antifungal activity against Saccharomyces cerevisiae BY4741 harboring MTF1 YMR228W mutant gene by spectrophotometry; assay type: functional
In short: (§1)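 Haploid MATa BY4741 KanMX4 deletion strains pinned from frozen stocks into YPD + G418 (150 mg/liter), grown 3 days at 28°C to confluence, then pin-replicated into SC liquid with no drug or sordarin derivative GM193663 (2 ng/ml sensitivity; 62.5 ng/ml resistance). 28°C, OD595 read every 24 h for 5 days; growth scored relative to wild type on same plate and to untreated mutant.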

Saccharomyces cerevisiae [2] = experiment: Antifungal activity against Saccharomyces cerevisiae BY4741 harboring CTF3 YLR381W mutant gene by spectrophotometry; assay type: functional
In short: (§2)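 Screen of BY4741 KanMX4 deletion strains pre-grown 3 days at 28°C in YPD with G418 (150 mg/liter), then pinned into liquid SC containing GM193663. The sensitivity screen used 2 ng/ml; the resistance screen used 62.5 ng/ml, with validation at 62.5, 125 and 500 ng/ml. OD595 was read every 24 h over 5 days at 28°C. Growth was scored relative to wild type and to drug-free controls. Retests were at least in duplicate.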

Saccharomyces cerevisiae [3] = experiment: Antifungal activity against Saccharomyces cerevisiae BY4741 harboring RBS1 YDL189W mutant gene by spectrophotometry; assay type: functional; in short: as §1
Saccharomyces cerevisiae [4] = experiment: Antifungal activity against Saccharomyces cerevisiae BY4741 harboring DHH1 YDL160C mutant gene by spectrophotometry; assay type: functional; in short: as §2
Saccharomyces cerevisiae [5] = experiment: Antifungal activity against Saccharomyces cerevisiae BY4741 harboring SHU2 YDR078C mutant gene by spectrophotometry; assay type: functional; in short: as §1
Saccharomyces cerevisiae [6] = experiment: Antifungal activity against Saccharomyces cerevisiae BY4741 harboring DJP1 YIR004W mutant gene by spectrophotometry; assay type: functional; in short: as §2
Saccharomyces cerevisiae [7] = experiment: Antifungal activity against Saccharomyces cerevisiae BY4741 harboring MIP6 YHR015W mutant gene by spectrophotometry; assay type: functional; in short: as §2
Saccharomyces cerevisiae [8] = experiment: Antifungal activity against Saccharomyces cerevisiae BY4741 harboring HMI1 YOL095C mutant gene by spectrophotometry; assay type: functional; in short: as §2
Saccharomyces cerevisiae [9] = experiment: Antifungal activity against Saccharomyces cerevisiae BY4741 harboring ARN2 YHL047C mutant gene by spectrophotometry; assay type: functional; in short: as §2
Saccharomyces cerevisiae [10] = experiment: Antifungal activity against Saccharomyces cerevisiae BY4741 harboring ADE4 YMR300C mutant gene by spectrophotometry; assay type: functional; in short: as §2
Saccharomyces cerevisiae [11] = experiment: Antifungal activity against Saccharomyces cerevisiae BY4741 harboring ECM3 YOR092W mutant gene by spectrophotometry; assay type: functional; in short: as §2
Saccharomyces cerevisiae [12] = experiment: Antifungal activity against Saccharomyces cerevisiae BY4741 harboring UBX3 YDL091C mutant gene by spectrophotometry; assay type: functional; in short: as §1
Saccharomyces cerevisiae [13] = experiment: Antifungal activity against Saccharomyces cerevisiae BY4741 harboring QRI7 YDL104C mutant gene by spectrophotometry; assay type: functional; in short: as §1
Saccharomyces cerevisiae [14] = experiment: Antifungal activity against Saccharomyces cerevisiae BY4741 harboring MRPL3 YMR024W mutant gene by spectrophotometry; assay type: functional; in short: as §1
Saccharomyces cerevisiae [15] = experiment: Antifungal activity against Saccharomyces cerevisiae BY4741 harboring RPL16B YNL069C mutant gene by spectrophotometry; assay type: functional; in short: as §1
Saccharomyces cerevisiae [16] = experiment: Antifungal activity against Saccharomyces cerevisiae BY4741 harboring DPH2 YKL191W mutant gene by spectrophotometry; assay type: functional; in short: as §2
Saccharomyces cerevisiae [17] = experiment: Antifungal activity against Saccharomyces cerevisiae BY4741 harboring DPH1 YIL103W mutant gene by spectrophotometry; assay type: functional; in short: as §2
Saccharomyces cerevisiae [18] = experiment: Antifungal activity against Saccharomyces cerevisiae BY4741 harboring NOT5 YPR072W mutant gene assessed as reduction in fungal growth at 2 ng/ml by spectrophotometry; assay type: functional, organism-based
In short: (§3)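 Deletion strains (BY4741 background) pre-grown 3 days at 28°C in YPD + G418 (150 mg/liter), then pin-replicated into SC liquid containing 2 ng/ml GM193663 or no drug. 28°C, OD595 every 24 h over 5 days; growth scored against wild type on same plate and against drug-free mutant control; hits retested at least in duplicate at 2 ng/ml.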

Saccharomyces cerevisiae [19] = experiment: Antifungal activity against Saccharomyces cerevisiae BY4741 harboring ATP1 YBL099W mutant gene assessed as reduction in fungal growth at 2 ng/ml by spectrophotometry; assay type: functional, organism-based
In short: (§4)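 Haploid BY4741 KanMX4 deletion strains pre-grown in YPD with G418 (150 mg/liter) for 3 days at 28°C. They were then pin-replicated into liquid SC with sordarin derivative GM193663 at 2 ng/ml, or without drug. Plates were incubated at 28°C and OD595 read every 24 h for 5 days. Growth was scored against wild type on the same plate and against the drug-free mutant. Hits were retested at least in duplicate.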

Saccharomyces cerevisiae [20] = experiment: Antifungal activity against Saccharomyces cerevisiae BY4741 harboring ATP12 YJL180C mutant gene assessed as reduction in fungal growth at 2 ng/ml by spectrophotometry; assay type: functional, organism-based; in short: as §4
Saccharomyces cerevisiae [21] = experiment: Antifungal activity against Saccharomyces cerevisiae BY4741 harboring SSQ1 YLR369W mutant gene assessed as reduction in fungal growth at 2 ng/ml by spectrophotometry; assay type: functional, organism-based; in short: as §3
Saccharomyces cerevisiae [22] = experiment: Antifungal activity against Saccharomyces cerevisiae BY4741 harboring AFG3 YER017C mutant gene assessed as reduction in fungal growth at 2 ng/ml by spectrophotometry; assay type: functional, organism-based; in short: as §4
Saccharomyces cerevisiae [23] = experiment: Antifungal activity against Saccharomyces cerevisiae BY4741 harboring HEM14 YER014W mutant gene assessed as reduction in fungal growth at 2 ng/ml by spectrophotometry; assay type: functional, organism-based; in short: as §4
Saccharomyces cerevisiae [24] = experiment: Antifungal activity against Saccharomyces cerevisiae BY4741 harboring deletion mutation in dph4 gene at 300 to 500 ng/ml after 24 hrs by liquid growth assay; assay type: functional
Saccharomyces cerevisiae [25] = experiment: Antifungal activity against Saccharomyces cerevisiae BY4741 assessed as reduction in fungal growth up to 500 ng/ml for 72 hrs by spectrophotometry; assay type: functional, organism-based
In short: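 BY4741 grown overnight in SC (synthetic complete) medium, then inoculated into microtiter wells of SC medium containing successive twofold dilutions of sordarin starting at 500 ng/ml (range 0–500 ng/ml). Cultures incubated at 28°C, and growth followed as a growth inhibition curve.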

Saccharomyces cerevisiae [26] = experiment: Antifungal activity against Saccharomyces cerevisiae BY4741 harboring YLR125W mutation in unknown gene by spectrophotometry; assay type: functional
In short: (§5)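 Deletion strains from the nonessential haploid MATa BY4741 collection (KanMX4 replacement) were grown in YPD with G418 at 28°C for 3 days, then pinned into liquid SC with or without sordarin derivative GM193663 (2 ng/ml for sensitivity, 62.5 ng/ml for resistance). Cultures were kept at 28°C and read at OD595 every 24 h for 5 days. Growth was scored against wild type on the same plate and against the drug-free control. Hits were retested at least in duplicate.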

Saccharomyces cerevisiae [27] = experiment: Antifungal activity against Saccharomyces cerevisiae BY4741 harboring YER184C mutation in unknown gene by spectrophotometry; assay type: functional; in short: as §5
Saccharomyces cerevisiae [28] = experiment: Antifungal activity against Saccharomyces cerevisiae BY4741 harboring YHL041W mutation in unknown gene by spectrophotometry; assay type: functional; in short: as §5
Saccharomyces cerevisiae [29] = experiment: Antifungal activity against Saccharomyces cerevisiae BY4741 harboring YER087W mutation in unknown gene by spectrophotometry; assay type: functional; in short: as §5
Saccharomyces cerevisiae [30] = experiment: Antifungal activity against Saccharomyces cerevisiae BY4741 harboring YCL042W mutation by spectrophotometry; assay type: functional; in short: as §1
Saccharomyces cerevisiae [31] = experiment: Antifungal activity against Saccharomyces cerevisiae BY4741 harboring MOH1 YBL049W mutant gene by spectrophotometry; assay type: functional; in short: as §2
Saccharomyces cerevisiae [32] = experiment: Antifungal activity against Saccharomyces cerevisiae BY4741 harboring SUR2 YDR297W mutant gene by spectrophotometry; assay type: functional; in short: as §1

CO[C@H]1[C@@H](O)[C@H](O)[C@H](OC[C@@]23C[C@@H]4[C@H](C)CC[C@H]4[C@@]4(C=O)CC2C=C(C(C)C)[C@@]34C(=O)O)O[C@@H]1C [SORDARIN]
> 0.0625 µg/mL: MIC (Saccharomyces cerevisiae [32])
> 0.5 µg/mL: MIC (Saccharomyces cerevisiae [3]) | MIC (Saccharomyces cerevisiae [5]) | MIC (Saccharomyces cerevisiae [6]) | MIC (Saccharomyces cerevisiae [7]) | MIC (Saccharomyces cerevisiae [9]) | MIC (Saccharomyces cerevisiae [10]) | MIC (Saccharomyces cerevisiae [12]) | MIC (Saccharomyces cerevisiae [16]) | MIC (Saccharomyces cerevisiae [17]) | MIC (Saccharomyces cerevisiae [28]) | MIC (Saccharomyces cerevisiae [29]) | MIC (Saccharomyces cerevisiae [31])
> 0.125 µg/mL: MIC (Saccharomyces cerevisiae [1]) | MIC (Saccharomyces cerevisiae [2]) | MIC (Saccharomyces cerevisiae [4]) | MIC (Saccharomyces cerevisiae [8]) | MIC (Saccharomyces cerevisiae [11]) | MIC (Saccharomyces cerevisiae [13]) | MIC (Saccharomyces cerevisiae [14]) | MIC (Saccharomyces cerevisiae [15]) | MIC (Saccharomyces cerevisiae [26]) | MIC (Saccharomyces cerevisiae [27]) | MIC (Saccharomyces cerevisiae [30])
active: Activity (Saccharomyces cerevisiae [18]) | Activity (Saccharomyces cerevisiae [19]) | Activity (Saccharomyces cerevisiae [20]) | Activity (Saccharomyces cerevisiae [21]) | Activity (Saccharomyces cerevisiae [22]) | Activity (Saccharomyces cerevisiae [23]) | Activity (Saccharomyces cerevisiae [25])
50%: Activity (Saccharomyces cerevisiae [24])
